Laboratory results: ChEMBL document CHEMBL1773050, “Identification of inhibitors that block vaccinia virus infection by targeting the DNA synthesis processivity factor D4” (J Med Chem, 2011)
Converted amounts (≈) assume the structure as drawn.

Key:
BSC-1 = assay: (§1) Cytotoxicity against african green monkey BSC1 cells infected with Vaccinia virus assessed as lactate dehydrogenase release after 20 hrs by microplate reader; type: cell-based; conditions: chlorocebus aethiops, bsc-1, 20 h
Method in brief: (§2)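 BSC-1 cells, seeded at 1 × 10^4 cells/well for 24 h, then received inhibitors at 2-fold serial dilutions in fresh medium with 1% DMSO for 20 h. LDH release into the medium was read at 492 nm after 30 min with reaction mixture in the dark. 2% Triton X-100 gave maximal release and 1% DMSO served as baseline. Triplicates were used, with three independent repeats, giving CC50.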

Vaccinia virus = assay: Antiviral activity against Vaccinia virus infected in BSC-1 cells by plaque reduction assay; type: functional, organism-based; conditions: Orthopoxvirus vaccinia
[1] = biological target: Uracil-DNA glycosylase (Vaccinia virus (strain Western Reserve) (VACV) (Vaccinia virus (strainWR))) (UniProt P04303); assay: Binding affinity at Vaccinia virus WR strain D4 assessed as change in unfolding transition temperature at 50 uM by thermofluor method
Method in brief: (§3)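 Native D4 at 4 μM, His-tag removed and dialysed into buffer, was tested with or without 50 μM compound (final, 1% DMSO). Buffer was 25 mM Tris pH 7.2, 0.15 M NaCl, 5 mM ZnCl2, with Sypro Orange. Fluorescence was read from 25 to 80 °C at 1 °C/min. Tm is the unfolding midpoint, and ΔTm is Tm minus the DMSO mock. At least three independent experiments were run.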

[2] = biological target: Uracil-DNA glycosylase (Vaccinia virus (strain Western Reserve) (VACV) (Vaccinia virus (strainWR))) (UniProt P04303); assay: Binding affinity at Vaccinia virus WR strain D4 assessed as melting temperature at 50 uM by thermofluor method; method in brief: as §3
[3] = Selectivity index, CC50 for African green monkey BSC-1 cells to EC50 for Vaccinia virus; type: toxicity, cell-based; conditions: read-out: Ratio CC50/EC50
[4] = biological target: Uracil-DNA glycosylase (Vaccinia virus (strain Western Reserve) (VACV) (Vaccinia virus (strainWR)), UniProt P04303); assay: Inhibition of Vaccinia virus WR strain processivity factor D4 interaction with A20 protein assessed as inhibition of E9 DNA polymerase-mediated DIG-dUTP incorporation into DNA strand by rapid plate assay; parameters: species or system Orthopoxvirus vaccinia
Method in brief: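 Annealed biotinylated primer/100-bp template was coated on streptavidin plates. Compounds were 2-fold serial dilutions in DMSO. After 37 °C for 30 min, DIG-ELISA was read at 405 nm and normalised to DMSO and EDTA controls. Triplicates were used across at least three experiments.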

[5] = Solubility of the compound in phosphate buffer by chemiluminescence of total nitrogen contents; type: physicochemical
[6] = as §1; type: cell-based, BSC-1; conditions: chlorocebus aethiops, BSC-1 cells infected with Vaccinia virus; method in brief: as §2

| SMILES | CC50 (BSC-1) [µM] | EC50 (Vaccinia virus) [µM] | ΔTm [1] [°C] | Tm [2] [°C] | selectivity ratio [3] | IC50 [4] [µM] | solubility ([5]; buffer) [µg/mL] | CC50 at 20 h [6] [µM] | solubility ([5]; phosphate buffer, read-out: solubility) [µg/mL] |
| --- | --- | --- | --- | --- | --- | --- | --- | --- | --- |
| CCOc1ccc2c(c1)C1CC=CC1[C@H](c1ccccc1Cl)N2 (stereo partly specified) | > 200 | 22.4 | -5 | 35.2 | 9 | 221 |  |  |  |
| Cc1ccnc(NC(c2ccccc2F)c2ccc3cccnc3c2O)c1 (stereo unspecified) | > 200 | 2.9 | -2 | 36.4 | 69 | 157 |  |  |  |
| COc1ccc(Nc2nc(Nc3ccc(OC)cc3OC)nc(N3CCOCC3)n2)c(OC)c1 | 170 |  | -3.4 | 35 |  | > 200 |  |  |  |
| Fc1ccc(Nc2c(-c3ccccn3)nc3ccc(Cl)cn23)cc1 | > 200 | 3.8 | -3.7 | 34.7 | 53 | > 200 |  |  |  |
| Oc1ccc(Cl)cc1Sc1cc(Cl)ccc1O [FENTICLOR] |  | 18.7 |  |  |  | 38.5 |  |  |  |
| COc1cc(-c2nc3ccc(Cl)cn3c2Nc2ccc3c(c2)OCCO3)ccc1O | > 200 | 10.8 | -1.5 | 36.9 | 18 | > 200 |  |  |  |
| Cn1c(=O)n(C)c2cc(NS(=O)(=O)c3ccc(C(C)(C)C)cc3)c(NCc3ccccc3)cc21 | > 200 | 18.8 | 10 | 48.4 | > 10 | 132 | 0.9 (≈ 1.88 µM) |  |  |
| COc1cc(NC(=O)c2cccc3c2C(=O)N(C2CCCCC2)C3)cc(OC)c1OC | > 200 | > 200 | -4.9 | 33.2 |  | > 200 |  |  |  |
| COc1ccc(N2CCN(Cc3nc4c(c(=O)[nH]c(=O)n4C)n3Cc3ccc(Cl)cc3)CC2)cc1 | 92.8 | > 200 | -2.5 | 35.9 | 0.4 | > 200 |  |  |  |
| O=S(=O)(c1ccc(C2=CSC(Nc3ccc(F)cc3)N2CCCCCCO)cc1)N1CCCC1 (stereo unspecified) | > 200 | 3.2 | -3.3 | 35.1 | 63 | > 200 |  |  |  |
| Cc1cc2n(n1)C(c1cc(C(C)(C)C)c(O)cc1O)Nc1ccccc1-2 (stereo unspecified) | 92.8 | 21.5 | 4.9 | 44.3 | 4 | 138 | 19.1 (≈ 54.7 µM) |  |  |
| COc1ccc(Nc2cc(C(=O)NCCCN3CCN(c4ccccc4F)CC3)c3ccccc3n2)c(OC)c1 | > 200 | 25.8 | -3.6 | 34.8 | 8 | > 200 |  |  |  |
| Cc1ccccc1Nc1c(-c2ccc(Br)cc2O)nc2sccn12 | 142 | > 200 | -1.9 | 36.5 | 9 | > 200 |  |  |  |
| CCOc1ccccc1C(=O)Nc1ccc2nc3c(c(Nc4ccc(OC)c(OC)c4)c2c1)CCCC3 | 73.7 | > 200 | -2.1 | 36.3 | 11 | 106 |  |  |  |
| OC1COc2ccc(-c3cc(-c4ccc(F)cc4)c4c(n3)-c3cc(Cl)ccc3OC4)cc2N1 (stereo unspecified) | > 200 | 74.6 | -3.5 | 34.9 | 3 | > 200 |  |  |  |
| COc1ccc(/C=C/c2nc(-c3ccccc3O)n(-c3ccccc3)n2)cc1OC | 107 | > 200 | -3.7 | 34.7 | 0.5 | > 200 |  |  |  |
| CCOC(=O)c1cnc2c(ccc3ccccc32)c1Nc1ccc(N(C)C)cc1 | > 200 |  | -1.5 | 36.3 |  | 139 |  |  |  |
| COc1ccc(Nc2c(-c3cc(Br)ccc3O)nc3ncccn23)cc1OC | > 200 | 67.6 | -0.1 | 38.3 | 3 | 200 |  |  |  |
| Oc1ccc(NCc2ccccc2OCc2ccccc2)cc1 | 175 | 7.1 | 14.9 | 53.3 | 25 | 5.1 | 1.1 (≈ 3.6 µM) |  |  |
| COc1cc(-c2nc(-c3ccccc3)c(-c3ccc(Br)cc3)[nH]2)cc(OC)c1O | 57.2 | 16.7 | 4.6 | 43 | 3 | 91.2 | 1.4 (≈ 3.1 µM) |  |  |
| CN(C)c1ccc(NC(=O)CSc2nc(-c3ccco3)cc(C(F)(F)F)n2)cc1 | 57.2 | > 200 | -1.7 | 35.1 | 4 | 140 |  |  |  |
| C=C(Cn1cc(C(=O)c2ccc(CC)cc2)c(=O)c2ccccc21)Nc1ccc(OC)c(OC)c1 | 52.9 | > 200 | -3.2 | 35.4 | 0.3 | > 200 |  |  |  |
| COc1ccc(OCCn2c(NC(=O)c3ccc(OC)cc3)nc3ccccc32)cc1 | 23.2 | 47.9 | -4.1 | 34.3 | 0.5 | 169 |  |  |  |
| Cc1ccc2oc(-c3ccc(Cl)cc3)c(O)c(=O)c2c1 | > 200 |  | -2 | 36.4 |  | 195 |  |  |  |
| COC(=O)CC1Oc2ccc(C)cc2-n2cc(-c3ccc(F)cc3)nc21 (stereo unspecified) | 84.1 | > 200 | -6.6 | 32.2 | 0.4 | > 200 |  |  |  |
| COc1ccc(C)cc1N(CC(=O)N1CCC(C)CC1)S(=O)(=O)c1ccc(C)cc1 | > 200 |  | -4.8 | 33.6 |  | 175 |  |  |  |
| O=C1c2ccccc2-c2onc3c2C1C(NC1CCCCC1)C=C3NCCO (stereo unspecified) |  |  |  |  |  | 34.1 |  | 127 | 1.4 (≈ 3.69 µM) |
| COc1ccc(NCc2nc3ccccc3n2CCOc2ccc(C)cc2)cc1 | 121 | 5.5 | -3.2 | 35.2 | 22 | > 200 |  |  |  |
